# Where two headings read alike, the source gives them in different places.
# Columns and labels:
# 8-Isoprostane (8-ISO) = experiment: CeeTox lipid peroxidation measured as 8-isoprostane; conditions: H4IIE cells, 8-ISO score
# [1] = test system: Intracellular glutathione (GSH); experiment: CeeTox intracellular glutathione; conditions: H4IIE cells
# H4IIE cells [2] = experiment: CeeTox cell mass; conditions: 24 hr
# CYP3A4 = CYP3A4 (Homo sapiens, UniProt P08684); experiment: Cloe Screen Cytochrome P450 Inhibition assay; type: in vitro ADME
# H4IIE cells [3] = experiment: CeeTox analysis composite; type: cell-based, rat; conditions: H4IIE cells, 24 hr
# H4IIE cells [4] = type: cell-based; conditions: 24 hr
# H4IIE cells [5] = experiment: CeeTox cellular ATP content; conditions: 24 hr
# CYP2C9 = CYP2C9 (Homo sapiens, UniProt P11712); experiment: Cloe Screen Cytochrome P450 Inhibition assay; type: in vitro ADME
# P-glycoprotein (PgP) = experiment: P-glycoprotein; type: cell-based, rat; conditions: H4IIE cells, MTT, 24 hr, single exposure concentration (20 or 50 μM), without CSA
# S. typhimurium TA989 = experiment: Ames test for mutagenicity, frame-shift strain; type: cell-based; conditions: first TA98 column; for TA98+S9: with S9, up to 10 μM; for TA98−S9: without S9, up to 10 μM
# H4IIE cells [6] = experiment: CeeTox membrane toxicity; conditions: 24 hr, α-GST leakage
# CYP2C19 = CYP2C19 (Homo sapiens, UniProt P33261); experiment: Cloe Screen Cytochrome P450 Inhibition assay; type: in vitro ADME
# CYP2D6 = CYP2D6 (Homo sapiens, UniProt P10635); experiment: Cloe Screen Cytochrome P450 Inhibition assay; type: in vitro ADME
# In short: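 Run blinded. […] Metabolite formation was monitored by LC-MS/MS. IC50 was calculated from the decrease in metabolite formation relative to vehicle control. Quinidine served as positive control inhibitor.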
# P-glycoprotein (MDR1) = experiment: BBB penetration; type: in vitro ADME, canine; conditions: dog, MDCK-MDR1
# In short: (§1)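 MDCK cells transfected with human MDR1 (P-gp) were grown to a confluent monolayer over 4 days. Test compound was added apically, and A→B transport was followed over 60 min; B→A transport was also measured. Compound on each side was quantified by GC/MS. Papp was calculated for both directions, and efflux ratio = Papp B→A/Papp A→B. High BBB potential: Papp A→B ≥3.0×10⁻⁶ cm/s and efflux <3.0.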
# MDR1-MDCK cells = experiment: BBB penetration; type: in vitro ADME, canine; conditions: classification from Papp A→B and efflux
# In short: as §1
# CYP1A2 = target: T1, CYP1A2 (Homo sapiens, UniProt P05177); experiment: Cloe Screen Cytochrome P450 Inhibition assay; type: in vitro ADME
# T1 sequence (P05177 1-516): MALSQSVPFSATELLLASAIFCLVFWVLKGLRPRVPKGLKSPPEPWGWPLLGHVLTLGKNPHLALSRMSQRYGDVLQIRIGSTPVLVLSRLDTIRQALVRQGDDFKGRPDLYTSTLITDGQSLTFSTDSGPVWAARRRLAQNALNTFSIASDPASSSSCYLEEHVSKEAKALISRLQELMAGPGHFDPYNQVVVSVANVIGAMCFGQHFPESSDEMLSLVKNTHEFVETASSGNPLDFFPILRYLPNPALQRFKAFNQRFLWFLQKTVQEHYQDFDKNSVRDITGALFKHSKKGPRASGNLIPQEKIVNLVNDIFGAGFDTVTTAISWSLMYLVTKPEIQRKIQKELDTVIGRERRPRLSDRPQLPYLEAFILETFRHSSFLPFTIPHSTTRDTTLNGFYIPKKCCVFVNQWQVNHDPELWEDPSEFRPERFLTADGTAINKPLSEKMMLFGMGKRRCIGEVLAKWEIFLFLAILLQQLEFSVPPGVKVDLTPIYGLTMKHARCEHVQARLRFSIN
# Caspase 3 = experiment: CeeTox apoptosis; type: cell-based, rat; conditions: H4IIE cells
# HT22 cells = experiment: In vitro ischemia assay; type: cell-based; conditions: Mus musculus, HT-22, read-out: HT22 EC50 (nM)
# In short: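 Mouse HT22 hippocampal cells were grown in DMEM with 10 % FCS and seeded at 5×10^3 cells/well. Next day, medium was changed to DMEM with 7.5 % dialyzed FCS, and cells were exposed to 20 µM iodoacetic acid with or without varying test compound concentrations for 2 h. Medium was then replaced with compound-containing medium without IAA for 20 h. Viability was read by MTT (5 µg/ml, 4 h, 37 °C), solubilized in DMF/SDS pH 4.7, A570.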
# mouse cortical neurons = experiment: Cortical neuron glutamate excitotoxicity neuroprotection assay; type: cell-based; conditions: tested at 0.1 μM
# CYP3A4, sequence (P08684 2-503): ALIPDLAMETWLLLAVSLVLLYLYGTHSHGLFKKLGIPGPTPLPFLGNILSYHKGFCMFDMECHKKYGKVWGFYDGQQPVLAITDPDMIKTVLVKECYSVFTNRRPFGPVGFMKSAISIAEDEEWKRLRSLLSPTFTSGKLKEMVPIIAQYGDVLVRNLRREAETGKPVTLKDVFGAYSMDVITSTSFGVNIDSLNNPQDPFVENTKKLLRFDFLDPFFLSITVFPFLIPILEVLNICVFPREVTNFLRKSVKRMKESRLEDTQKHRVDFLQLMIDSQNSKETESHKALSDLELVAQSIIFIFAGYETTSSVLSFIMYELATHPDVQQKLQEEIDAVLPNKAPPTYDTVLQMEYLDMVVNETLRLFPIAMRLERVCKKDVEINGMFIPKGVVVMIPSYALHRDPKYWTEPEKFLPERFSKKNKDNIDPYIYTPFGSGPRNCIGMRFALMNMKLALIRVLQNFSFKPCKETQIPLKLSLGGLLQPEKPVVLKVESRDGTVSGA
# CYP2C9, sequence (P11712 whole entry): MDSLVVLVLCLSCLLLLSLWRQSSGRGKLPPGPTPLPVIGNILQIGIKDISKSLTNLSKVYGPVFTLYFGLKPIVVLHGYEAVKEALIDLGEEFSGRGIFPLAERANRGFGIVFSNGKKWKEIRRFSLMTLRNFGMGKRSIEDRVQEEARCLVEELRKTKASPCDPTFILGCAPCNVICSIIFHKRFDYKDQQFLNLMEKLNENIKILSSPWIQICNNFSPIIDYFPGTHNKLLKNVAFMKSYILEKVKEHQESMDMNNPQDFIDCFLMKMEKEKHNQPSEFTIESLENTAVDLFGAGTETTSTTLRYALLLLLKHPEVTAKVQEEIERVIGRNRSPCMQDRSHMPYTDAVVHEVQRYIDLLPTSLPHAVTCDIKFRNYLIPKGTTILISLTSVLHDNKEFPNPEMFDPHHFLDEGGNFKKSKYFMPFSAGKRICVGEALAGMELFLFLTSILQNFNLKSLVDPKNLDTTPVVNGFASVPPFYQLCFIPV
# CYP2D6, sequence (P10635 whole entry): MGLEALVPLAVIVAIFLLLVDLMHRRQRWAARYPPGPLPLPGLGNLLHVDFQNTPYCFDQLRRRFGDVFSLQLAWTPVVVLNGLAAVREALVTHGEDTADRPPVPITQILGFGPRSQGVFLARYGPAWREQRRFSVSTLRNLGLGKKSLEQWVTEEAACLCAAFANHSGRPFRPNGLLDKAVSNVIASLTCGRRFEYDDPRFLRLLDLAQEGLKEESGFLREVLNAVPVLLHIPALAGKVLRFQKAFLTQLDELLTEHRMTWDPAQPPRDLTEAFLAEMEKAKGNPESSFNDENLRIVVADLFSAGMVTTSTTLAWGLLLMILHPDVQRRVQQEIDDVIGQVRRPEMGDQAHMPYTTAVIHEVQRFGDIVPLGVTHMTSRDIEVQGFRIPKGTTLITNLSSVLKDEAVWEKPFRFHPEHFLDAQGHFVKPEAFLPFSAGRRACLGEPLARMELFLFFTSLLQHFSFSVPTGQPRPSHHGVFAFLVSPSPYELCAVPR
# CYP2C19, sequence (P33261 whole entry): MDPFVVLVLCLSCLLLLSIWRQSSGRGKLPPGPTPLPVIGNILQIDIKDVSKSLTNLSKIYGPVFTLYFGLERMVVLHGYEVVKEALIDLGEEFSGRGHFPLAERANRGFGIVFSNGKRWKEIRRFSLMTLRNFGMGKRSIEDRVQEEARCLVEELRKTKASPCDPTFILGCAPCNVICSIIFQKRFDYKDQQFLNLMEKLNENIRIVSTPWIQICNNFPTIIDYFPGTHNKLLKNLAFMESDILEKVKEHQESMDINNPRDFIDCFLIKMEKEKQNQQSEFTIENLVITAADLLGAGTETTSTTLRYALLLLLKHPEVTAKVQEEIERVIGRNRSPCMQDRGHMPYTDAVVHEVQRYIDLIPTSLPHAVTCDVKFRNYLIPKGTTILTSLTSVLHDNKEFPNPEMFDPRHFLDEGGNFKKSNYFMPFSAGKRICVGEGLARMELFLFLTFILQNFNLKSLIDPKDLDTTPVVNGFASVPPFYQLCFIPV
SMILES,Membrane Lipid Peroxidation (8-Isoprostane (8-ISO)),Total GSH TC50 [1],Cell Mass TC50 (H4IIE cells [2]),MTT TC50 (H4IIE cells [4]),ATP TC50 (H4IIE cells [5]),% Control(Compound) (P-glycoprotein (PgP)),TA98+S9 (S. typhimurium TA989),TA98−S9 (S. typhimurium TA989),MemTox TC50 (H4IIE cells [6]),Papp A→B at 60 min (P-glycoprotein (MDR1)),efflux ratio at 60 min (P-glycoprotein (MDR1)),BBB Potential (MDR1-MDCK cells),also measured
"O=c1c(O)c(-c2ccc(O)c(O)c2)oc2c1ccc1ccccc12 [CSMC-6, 3,3',4'-trihydroxy alpha-naphthoflavone]",0,87 µM,80 µM,71 µM,81 µM,68.3 % Control,Negative (Not mutagenic < 10 μM (NEGATIVE)),Negative (Not mutagenic < 10 μM (NEGATIVE)),282 µM,–,–,–,"IC50 (CYP3A4; read-out: CYP3A4 IC50, human liver microsomes, substrate head: Mephenytoin): > 10 µM; minimum TC50 (H4IIE cells [3]; lowest of the CeeTox endpoints): 71 µM; TC50 for all general toxicity measures (range over endpoints) (H4IIE cells [3]; range across CeeTox endpoints): 71 to 282 µM; IC50 (CYP2C9; read-out: CYP2C9 IC50, human liver microsomes, substrate Tolbutamide): > 10 µM; IC50 (CYP2C19; read-out: CYP2C19 IC50, human liver microsomes, substrate head: Midazolam): > 10 µM; IC50 (CYP2D6; read-out: CYP2D6 IC50, human liver microsomes, substrate DextroM): > 10 µM"
"CCCc1ccc2oc(-c3ccc(O)c(O)c3)c(O)c(=O)c2c1 [CSMC-13, 6-propyl-3,3',4'-trihydroxy flavone]",2 (2 = Concentration related increase with maximum values ≥ 15 pg/mL),252 µM,78 µM,83 µM,58 µM,87.9 % Control,Negative (Not mutagenic < 10 μM (NEGATIVE)),Negative (Not mutagenic < 10 μM (NEGATIVE)),>300 µM,0.1 ×10⁻⁶ cm/s,1,low,IC50 (CYP3A4): > 10 µM; IC50 (CYP2C9): > 10 µM; IC50 (CYP2C19): > 10 µM; IC50 (CYP2D6): > 10 µM; IC50 (CYP1A2): > 25 µM; Caspase 3 Activity (Index/Dose): dose (Caspase 3; dose at which the index was seen): 100; Caspase 3 Activity (Index/Dose): index (Caspase 3; index of RFU): 1 (0–200 = 1)
"O=c1c(O)c(-c2ccc(O)c(O)c2)oc2cc(O)ccc12 [Fisetin, 3,3',4',7-tetrahydroxyflavone, reference compound]",–,–,–,–,–,–,–,–,–,2.96 ×10⁻⁶ cm/s,0.7,low,EC50 (HT22 cells): 4000 nM; Neuroprotection of mouse cortical neurons against glutamate (mouse cortical neurons): did not confer neuroprotection

# Reference: article PMC3653324 (Translational stroke research, 2012)
